Experimental findings from the EternaBench riboswitch data are described below.

The subject of the data set is MS2 coat protein. The data set is described as follows: apparent Kd, MS2 coat protein; higher = weaker binding; RNA-MaP array; FMN 200 µM where present. The method, boiled down: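 Green signal was scaled to red-channel RNA signal and control-cluster median Fmax, and the apparent Kd was taken as the median of filtered per-cluster binding-curve fits. The binding series used SNAP-549-labelled MS2 coat protein from 0.7 or 1.5 nM, doubling to 3 µM, on designs transcribed by stalled E. coli RNA polymerase on Illumina sequencing-chip clusters. Each series ran without and then with constant ligand in 100 mM Tris-HCl pH 7.5, 80 mM KCl, 4 mM MgCl2, BSA, DTT, yeast tRNA and Tween-20.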

The mark [1] stands for this setting: designed as: OFF switch for flavin mononucleotide, no ligand.
Setting [2] is: ligand present: flavin mononucleotide, designed as: OFF switch for flavin mononucleotide.
Setting [3] is: designed as: ON switch for flavin mononucleotide, no ligand.
The mark [4] stands for this setting: ligand present: flavin mononucleotide, designed as: ON switch for flavin mononucleotide.

For the sequence “CGUGUUAGAGGAGGAUAUAGCGCAAGAAGGUCGCUAGAAGGCCUUGACAUGAGGAUCACCCAUGUGAUCGGCUCUCUGGGUAAG”, the “apparent Kd” value under setting [1] was found to be 211 nM and the “apparent Kd” value under setting [2] came out at 141 nM.
Turning to “UCGCCACAUGAGGAUCACCCAUGUCAGGAUAUCUAGAUGCGUCUUGAGCUCAAGCGCUGGAGAAGGGAUUGGGU”, the “apparent Kd” value amounted to 235 nM under setting [1] and 67.5 nM under setting [2].
In the case of “UCUUAACAUGAGGAUCACCCAUGUGAGGAUAUGAUGCAGCAGUGGUCUACGCUGUGCAUCAGAAGGUACAUGGG”, the “apparent Kd” value stood at 23 nM under setting [1] and 20.1 nM under setting [2].
Regarding “CGCUGUCUCGCAGGAUAUGCAUUGGAUUACAAUGCAGAAGGGCGAUUACAUGAGGAUCACCCAUGUGUUGACAGUGAAGAAUAG”, the “apparent Kd” value runs as follows: under setting [3], 96.6 nM; under setting [4], 22.2 nM.
In the case of “CUCAUGUCAGGAUAUUAAGUCCGUAGCCUAUGGCUGCAACAUGAGAAGGGACAUGAGGAUCACCCAUGUCGGGA”, the “apparent Kd” value amounted to 47.5 nM under setting [1] and 76.8 nM under setting [2].
On to “UCAUGAAGGGCAGGAUAUGGACAUGAGGAUCACCCAUGUACAUGGGAUUAUAUACUGAAUUUAUACUAGAAGGGUUACAUAAAU”, for which the “apparent Kd” value reads like this: under setting [1], 31 nM; under setting [2], 18.1 nM.
Taken in the same sequence, the figures for “GAUUCGGGAGGAUAUACAUGAGGAUCACCCAUGUGUUUUUUGUGUGUUAUGUUAUCAUGUAGAAGGUUUGGGUC” were 286 nM and 260 nM.
Taken in the same sequence, the figures for “CUGGUGUGAGGAUAUCAGGACACGCCCGCGGACGUGUCAAAUGAGAAGGCACAUGAGGAUCACCCAUGUGGGAC” were 33.4 nM and 166 nM.
On to “GGGAGGUCAGGAUAUGCAUGGCGGGACUUGCGUCGUGGCGUGCAGAAGGGACAUGAGGAUCACCCAUGUGGAGA”, for which the “apparent Kd” value was determined as 127 nM under setting [1] and 252 nM under setting [2].
For “GGGUACACCGGAGGAUAUCAUGUAAAUACAUGAGGAUCACCCAUGUCGAUGGAGACAUCGGAGAUUGAGAAGGCCGAUGUACCG”, the “apparent Kd” value under setting [3] was 155 nM and the “apparent Kd” value under setting [4] was 9.1 nM.
“UGGUACUAGGGAGGAUAUGGGAAGAUACAUGAGGAUCACCCAUGUUUAAGAAUGCCGAGAGUCAACUAGAAGGCCCUAGUACCU”: the “apparent Kd” value runs as follows: under setting [3], 180 nM; under setting [4], 20.3 nM.
On the same counts, the results for “AAGUCUGGACGAGGAUAUCAGUUGUAUCUGGCAUCAACAUGAGGAUCACCCAUGUUGCAAUAGGGUGAGAAGGCGUUUGGGCAA” are 278 nM and 29.7 nM.
As for “AUGCUUUAUGUAGGAUAUACAUACGGUACGUAUGUAGAAGGACAUGAGGAUCACCCAUGUAAAUUAUUAUUAAAUAUCAUACAU”, the “apparent Kd” value is, setting by setting: under setting [1], 8.56 nM; under setting [2], 12.3 nM.
As for “AAAUACGUAAAGGACACAUGAGGAUCACCCAUGUUUCUGUUCAAGGAUAUGAGGUGAAUGAUCCGUCAGAAGGUGAACUUGCUU”, the “apparent Kd” value came out at 117 nM under setting [3] and 624 nM under setting [4].
As for “CAGGUAGACUGAGGAUAUACAAUAAGACCUAGUCUAUCUAGGUCCCUCACAUGAGGAUCACCCAUGUAGAAGGCAGUCUGCCUG”, the “apparent Kd” value by setting is: under setting [1], 51.5 nM; under setting [2], 636 nM.
Take “UAAUAAUAGCAAGGAUAUGAUUAUUAUAAUAUAUCAGAAGGUGCACAUGAGGAUCACCCAUGUUUUAUAAUUUGUAAUUUAAAU”: the “apparent Kd” value came out at 54.4 nM under setting [1] and 37.9 nM under setting [2].
Regarding “GUGUACAGAGGAUAUGCACGAGGAGUUACGAAAGUAACUUCACAUGAGGAUCACCCAUGUAGAAGGCUGUACAC”, the “apparent Kd” value under setting [1] was found to be 14.4 nM and the “apparent Kd” value under setting [2] was 17.8 nM.
On the same counts, the results for “CGCAAUAUACAGAAGGAGUUAUUUAGAGGAUUACUAGGAUAUGUUCACAUGAGGAUCACCCAUGUCAUAUGGAGUUUUAUUGCG” are 9.43 nM and 8.27 nM.
Take “ACUAGGCGAGGAUAUACAUGCUUAACGCAGGAAAAGCUGCGACAUGAGGAUCACCCAUGUAGAAGGCGCAAAUA”: the “apparent Kd” value runs as follows: under setting [1], 15.7 nM; under setting [2], 115 nM.
“CCGCAUGCUGUCAGGAUAUCGUAGAUAAUAAUAUGCGAGAAGGGACAUGAGGAUCACCCAUGUAAGAGGCGGCC”: the “apparent Kd” value by setting is: under setting [1], 28.9 nM; under setting [2], 37.7 nM.
On the same counts, the results for “ACAUGAUAUGUAGGAUAUCACAUUAAUUGAUUAAUAUUUCUAUAUAGAAUUUGAGAAGGACAUUUACAUGAGGAUCACCCAUGU” are 10.3 nM and 10.3 nM.
On to “UUGGACGUCGUAGGACAUGUAGGAUAUUCCUACAUGAGGAUCACCCAUGUUGACAUGGAAGAAGGACAGAAGGACGAUGUCCAU”, for which the “apparent Kd” value is, setting by setting: under setting [3], 723 nM; under setting [4], 46.9 nM.
As for “CCUCCACAUGAGGAUCACCCAUGUCAGGAUAUCGUGUGUUUUUUUUCGGUCGCGCGUGCGAGAAGGGACGUCUU”, the “apparent Kd” value is, setting by setting: under setting [1], 22.1 nM; under setting [2], 25 nM.
For the sequence “GGAAGCACGACGGAGCUAAGGUAGAAGGAUAUCCACGGCUAUAUCCACAUGAGGAUCACCCAUGUGGAGAAGGUCUAUCUUAAG”, the “apparent Kd” value turned out to be 5.51 nM under setting [1] and 8.8 nM under setting [2].
Regarding “AUCAGCUCGUGAGGAUAUGCGUCACUGCGUCAGCAGUGUGGUAAGAUCACAUGAGGAUCACCCAUGUAGAAGGCACGAGCUGAU”, the “apparent Kd” value under setting [1] was found to be 34 nM and the “apparent Kd” value under setting [2] is 455 nM.
On the same counts, the results for “CGCUCAAUAUAUAAGGAAAGAAUCAGAAGGCGUUACAUGAGGAUCACCCAUGUUUUGUAUAGUAACGAGGAUAUGAUAUGAGCG” are 17.9 nM and 15.3 nM.
Taken in the same sequence, the figures for “GCCUGAUCCACUUUAGGCCCAGACAGAAGGGCACACGGUCUAAGUCACAUGAGGAUCACCCAUGUGCAGGAUAUGUCUCGACUC” were 8.88 nM and 26.2 nM.
Turning to “GCUAGUAUUGCAGGAUAUUGUGUUUAAUUAUGGCAAGAAGGGCAUUACAUGAGGAUCACCCAUGUUUUCCUUAGUCAUACUAGC”, the “apparent Kd” value was 5.57 nM under setting [1] and 6.63 nM under setting [2].
Taken in the same sequence, the figures for “CUUUUAUUGGUCCAUUUUUUCUACAUGAGGAUCACCCAUGUGCAGGAUAUCGUGAUUAUUAUCAACGAGAAGGGCAGAUUCACG” were 29.8 nM and 78.4 nM.
On to “GCUUUAGCACAUGAGGAUCACCCAUGUAGCGUGGGCUUACACAGAAGGGCAAACCGUUACGGGAUGUAGGAUAUGUGCAAAAUG”, for which the “apparent Kd” value amounted to 196 nM under setting [3] and 68.6 nM under setting [4].
Turning to “UGGUACAUCGGAGGAUAUCAUGUAAAUACAUGAGGAUCACCCAUGUCGUACGAGAGUACGGAGAUUGAGAAGGCCGAUGUACCU”, the “apparent Kd” value under setting [3] turned out to be 25.7 nM and the “apparent Kd” value under setting [4] came out at 15 nM.
As to “GCUGACGAUGUAGGAUAUCAGUAUAAUAAAUACUGAGAAGGACAUGAGGAUCACCCAUGUAACUCACGUCAGCAGAGGAAACUC”, the “apparent Kd” value was determined as 17.6 nM under setting [1] and 20.4 nM under setting [2].
As to “ACAUGUACAGGAUAUACAUGGAUGAUACACGUAUUUCCACUACAUGAGGAUCACCCAUGUAGAAGGGUACAUGA”, the “apparent Kd” value reads like this: under setting [1], 39.7 nM; under setting [2], 18.4 nM.
In the case of “GUAAAGUGAGGAUAUGGUAAAUUAAUUAUUUAUUAAUUAAUCCAGAAGGCACAUGAGGAUCACCCAUGUAAAUG”, the “apparent Kd” value under setting [1] was found to be 31.2 nM and the “apparent Kd” value under setting [2] is 56.1 nM.
With “GUUAAACAUGAGGAUCACCCAUGUAAGGAUAUGCUGCGGUCGCGAUGACGUGACUGCAGCAGAAGGUACAAAUG”, the “apparent Kd” value worked out at 86.8 nM under setting [1] and 96.5 nM under setting [2].
On the same counts, the results for “UGGUACAUGAGGAUCACCCAUGUAAGAGCCCUCAUGCGAUGUAGAAGGAUAAUGGGAGUACUGCUAUAGGAUAUACAUGAGUUU” are 145 nM and 147 nM.
In the case of “GAUAUGUUAGGAUAUCAAACCUUGUUGAAUCAACGAGCCAGUGAGAAGGAACAUGAGGAUCACCCAUGUGUCCG”, the “apparent Kd” value runs as follows: under setting [1], 16.2 nM; under setting [2], 16.3 nM.
On to “UGGUAACAUGAGGAUCACCCAUGUCAGGAUAUCAGUAAGAAUAGAUUAGAUUAGAAUAUGAGAAGGGACUAUAU”, for which the “apparent Kd” value by setting is: under setting [1], 37.3 nM; under setting [2], 31.6 nM.
Consider “UGAGCUGAAGGAUAUGCGUAAUCUCGGUGACGAGUAGAUCUACAUGAGGAUCACCCAUGUAGAAGGUCAGUUCU”, for which the “apparent Kd” value under setting [1] is 15.5 nM and the “apparent Kd” value under setting [2] stood at 17.5 nM.
Taken in the same sequence, the figures for “GUCAGCUCGUGAGGAUAUACAACACUGCUUCGGCAGUGUAAUUUCCUCACAUGAGGAUCACCCAUGUAGAAGGCACGAGCUGAU” were 12.7 nM and 242 nM.
Turning to “AGAGACCUCACAGGAUAUGCUGGACUUUGUCCAGCAGAAGGGUGAUAACAUGAGGAUCACCCAUGUAUGGUCUCCAAAUUUAAU”, the “apparent Kd” value was 1110 nM under setting [3] and 131 nM under setting [4].
For “UUUUGGCAUGUAGGAUAUGGGUCCGAUUAGGAUUUAGAAGGACAUGAGGAUCACCCAUGUGCAUUUAAUUGGUCAUUACCUUUU”, the “apparent Kd” value reads like this: under setting [1], 84.9 nM; under setting [2], 115 nM.
Consider “UUACAUACAAAUGUACAUGAGGAUCACCCAUGUUUGUUGGGAAGAAGGGUAACAGUACUACACAUACAGGAUAUUUCACAAAUA”, for which the “apparent Kd” value runs as follows: under setting [3], 54 nM; under setting [4], 34 nM.
On to “UGUCGGAGCAGAGGAUAUUACAUGAGGAUCACCCAUGUAUGAACCAAUAGCUGGACACAGCAAUGUAAGAAGGCUGCUCCGACA”, for which the “apparent Kd” value by setting is: under setting [1], 11.4 nM; under setting [2], 133 nM.
As for “GUCGUGUUAGGAUAUGGCGGCGGCGGCGUUUGUUGUUGUUGUUAGAAGGAACAUGAGGAUCACCCAUGUAUGAC”, the “apparent Kd” value reads like this: under setting [1], 43.4 nM; under setting [2], 119 nM.
As to “CUAAGGGAUUGCUCGAAGACAUGAGGAUCACCCAUGUAGGCGAGAAGGGCGGCGACUUUAGCGCUGCAGGAUAUCGACUGCAGU”, the “apparent Kd” value reads like this: under setting [1], 9 nM; under setting [2], 10.1 nM.
Taken in the same sequence, the figures for “AGCACGUCAGGAUAUCUGAUGUCUAACUUCGGUUAGACAUCAGAGAAGGGACAUGAGGAUCACCCAUGUGCAAA” were 60.6 nM and 77.9 nM.
Regarding “GAGAUGUGAGGAUAUCUAGACCAUGGAAAAGCCACGGUCCGAGAGAAGGCACAUGAGGAUCACCCAUGUGAUGA”, the “apparent Kd” value under setting [1] turned out to be 45.9 nM and the “apparent Kd” value under setting [2] came to 171 nM.
